Source: ChEMBL document CHEMBL4017501, “Paralog Specificity Determines Subcellular Distribution, Action Mechanism, and Anticancer Activity of TRAP1 Inhibitors” (J Med Chem, 2017)
The source made the active and inactive calls. The calls are words filed in the database; no cut-off is given here.

How the values were obtained:
Hepatocyte = assay: Cytotoxicity against mouse primary hepatocytes assessed as reduction in cell viability at 5 to 20 uM after 24 hrs by MTT assay; type: cell-based
How it was run: (§1)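 Corneal cells kept in corneal medium; hepatocytes isolated from 8-week-old BALB/c mice and kept in M199/EBSS with 10% FBS. Cells given a range of drug concentrations for 24 h. MTT absorbance read at 595 nm and normalized to DMSO; two independent experiments in duplicate, mean ± SEM.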

Heat shock protein HSP90 [1] = target: T1, Heat shock protein HSP90 (Homo sapiens, UniProt P07900+P08238); assay: Inhibition of HSP90 in human PC3 cells assessed as induction of HSP70 protein expression at 10 uM after 6 hrs by Western blot method; type: cell-based
[2] = Cytotoxicity against human corneal cells assessed as reduction in cell viability at 5 to 20 uM after 24 hrs by MTT assay; type: cell-based; how it was run: as §1
Heat shock protein HSP90 [3] = target: T1, Heat shock protein HSP90; assay: Inhibition of HSP90 in human HeLa cells assessed as induction of HSP70 protein expression at 10 uM after 6 hrs by Western blot method; type: cell-based
[4] = target: Heat shock protein HSP 90-alpha (Homo sapiens, UniProt P07900); assay: Inhibition of FITC3-labeled PU-H71 binding to recombinant HSP90alpha (unknown origin) after 24 hrs by fluorescence polarization assay
[5] = target: T2, Heat shock protein 75 kDa, mitochondrial (Homo sapiens, UniProt Q12931); assay: Inhibition of FITC3-labeled PU-H71 binding to recombinant human N-terminal His6-tagged TRAP1 (60 to 561 residues) expressed in Escherichia coli BL21(DE3) after 24 hrs by fluorescence polarization assay
T2 sequence (Q12931 whole entry): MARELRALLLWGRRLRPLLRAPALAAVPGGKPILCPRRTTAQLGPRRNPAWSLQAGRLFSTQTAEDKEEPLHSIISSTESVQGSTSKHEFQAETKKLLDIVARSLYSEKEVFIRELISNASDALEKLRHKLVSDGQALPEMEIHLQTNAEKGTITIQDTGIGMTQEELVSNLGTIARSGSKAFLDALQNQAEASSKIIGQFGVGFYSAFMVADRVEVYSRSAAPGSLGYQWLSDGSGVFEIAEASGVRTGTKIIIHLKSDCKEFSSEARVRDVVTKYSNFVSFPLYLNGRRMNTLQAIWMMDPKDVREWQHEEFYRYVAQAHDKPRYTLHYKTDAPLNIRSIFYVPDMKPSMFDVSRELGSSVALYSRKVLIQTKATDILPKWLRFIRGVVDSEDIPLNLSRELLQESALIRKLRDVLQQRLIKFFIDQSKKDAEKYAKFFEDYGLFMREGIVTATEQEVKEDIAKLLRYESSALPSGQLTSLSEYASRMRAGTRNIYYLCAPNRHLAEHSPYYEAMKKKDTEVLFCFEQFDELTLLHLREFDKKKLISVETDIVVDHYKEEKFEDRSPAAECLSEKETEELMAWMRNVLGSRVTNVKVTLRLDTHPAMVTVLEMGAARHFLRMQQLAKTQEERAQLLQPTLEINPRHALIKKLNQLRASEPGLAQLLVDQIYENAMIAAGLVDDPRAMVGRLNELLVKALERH
How it was run: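 Recombinant TRAP1 (100 nM) incubated with 10 nM 1-FITC3 probe and varying inhibitor concentrations for 24 h at 4 °C. Buffer: PBS-type salts with 1 mM DTT, 2 mM MgCl2, 0.1 mg/mL BSA, 0.05% NP40, pH 7.3. Polarization (mP) scaled to maximum and minimum values; mean ± SEM of two independent experiments.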

[6] = target: T3, Heat shock protein 75 kDa, mitochondrial (Homo sapiens) (UniProt Q12931); assay: Inhibition of TRAP1 in human HeLa cells assessed as induction of mitochondrial ROS production after 6 hrs by Mito-Sox staining based flow cytometry; type: cell-based
T3 sequence (whole entry): T2 sequence (Q12931 whole entry)
How it was run: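 HeLa cells given drug for 6 h, then stained with 200 nM Mito-SOX Red for 20 min at 37 °C. Cells washed with PBS, trypsinized, resuspended and analysed by flow cytometry for mitochondrial superoxide.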

[7] = target: T3, Heat shock protein 75 kDa, mitochondrial (Homo sapiens); assay: Inhibition of TRAP1 in human HeLa cells assessed as cytochrome c release at 20 uM after 4 hrs by Western blot method; type: cell-based
How it was run: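 HeLa cells treated at 20 μM for 4 h. Mitochondrial fractionation performed; cytoplasmic fraction probed for cytochrome c by Western blot.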

For `CO[C@H]1/C=C\C=C(/C)C(=O)NC2=CC(=O)C(NCCN(C)C)=C(C[C@@H](C)C[C@H](OC)[C@H](O)[C@@H](C)/C=C(\C)[C@@H]1OC(N)=O)C2=O` [ALVESPIMYCIN], the Activity (Hepatocyte) was “Toxic”, the “inhibition (INH)” value (Heat shock protein HSP90 [1]) was “Active” and the Activity [2] was “Toxic”. For the same compound, the “inhibition (INH)” value (Heat shock protein HSP90 [3]) was “Active”.
Compound `Nc1nc(Cl)c2cnc(Cc3ccc4c(c3)OCO4)n2n1` has an IC50 [4] greater than 10 µM and an IC50 [5] greater than 10 µM.
In the case of `COc1c(C)cnc(Cn2cnc3c(Cl)nc(N)nc32)c1C`, the inhibition [6] is reported as “inactive” and the inhibition [7] is reported as “inactive”.
Work on `Nc1nc(Cl)c2cc(C(=O)O)n(Cc3ccc4c(c3)OCO4)c2n1` yielded an IC50 [4] greater than 10 µM and an IC50 [5] of 8.43 µM.
